Compound activity from PubChem BioAssay.
This is a sample that favours compounds with a hit; in the whole collection about 2.5% have one here.
SR-BI DiI inh – mouse SR-BI HDL lipid transfer inhibition; Q61009; ldlA[mSR-BI] CHO cells, DiI-HDL uptake fluorescence, 3 h; inhibition, % at 12.5 µM; actives 0.96% (n = 320,000);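 active means mean replicate inhibition of at least 70% and a set share of replicates each scoring 70 or more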;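 further: 0% = median of neutral control wells and 100% = median of positive control wells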
DYRK1A inh – blocks rat Dyrk1A kinase activity. Q63470. ADP-Glo luminescence, NFATc1 peptide. inhibition, % at 12.5 µM. actives 0.43% (n = 310,000);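 further: plate controls were vehicle with enzyme for no effect and no enzyme for full effect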
dFosB act – enhances mouse delta FosB homodimer DNA binding; purified delta FosB, TAMRA-CDK5 oligo fluorescence polarization; percent of positive-control signal above neutral wells; activation, % at 25 µM; actives 0.99% (n = 340,000); AID 493131;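 active means mean activation above about 17%, with every replicate also reaching it, limit read from the data, passing the limit was not always enough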
NSD2 HMT inh – inhibitors of human histone methyltransferase NSD2; actives 0.54% (n = 310,000); O96028; NSD2 peptide methylation, AlphaScreen, 120 min; AID 743445; inhibition, % at 12.5 µM
SR-BI DiI-HDL act – SR-BI HDL lipid transfer activation. CHO ldlA[mSR-BI] cells, DiI-HDL uptake fluorescence, 3 h; 100 = double the neutral-control signal. activation, % at 12.5 µM. actives 0.096% (n = 320,000). AID 504775;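 active means mean replicate activation of at least 60% and every replicate at or above 60%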;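 further: 0% = median plate neutral-control signal and 100% = twice that signal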
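material = CHO ldlA[mSR-BI] cells | medium = Ham's F12 with 0.5% BSA, HEPES 25 mM, pH 7.4 | reagent = fluorescent DiI-HDL, 10 µg/mL final | compound dosing = single-point compound dose | incubation = 3 h, 37 °C | measured by = bottom-read fluorescence, 550/595 nm | measure = HDL uptake via cellular fluorescence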
CDK5 inh – inhibitors of human CDK5/p35 kinase | inhibition, % at 10 µM | Recombinant CDK5/p35, ADP-Glo luminescence, 60 min | AID 488839 | Q00535+Q15078 | actives 0.01% (n = 330,000);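 active means highest replicate inhibition of at least 50% and at least 75% of replicates reaching 50%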;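 further: plate controls were DMSO neutral control for no effect and GW8510 at 10 µM for full effect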
Alpha artifact – counter-screen for NSD2 inhibitors: AlphaScreen artifacts. shares compounds with NSD2 HMT inh. AlphaScreen artifact counterscreen, preloaded methylated H4 peptide. AC35, µM (series often up to 10 µM), without a hit: at the top dose activity change, negative = signal loss. actives 9.4% (n = 1,500); call rule not given here
Starred values were filed as active, the others as inactive; ? = inconclusive; . = not tested or not shown. Unless noted, no stated cut-off is given here; in the data, active means inhibition above about 50%; inactive means the rest.

SMILES	SR-BI DiI inh	DYRK1A inh	dFosB act	NSD2 HMT inh	SR-BI DiI-HDL act	CDK5 inh	Alpha artifact
CCOc1ccccc1/C=N/NC(=O)Cc1csc(Nc2cccc(C(F)(F)F)c2)n1	.	-0.4	-7.3	1.6	.	0.7	.
CSc1nnc(-c2ccco2)c(-c2ccco2)n1	7.7	3.9	-9.6	113.7*	-7.7	-0.1	-8.0%
NC1=NC(=Nc2ccc(Br)cc2)c2ccccc21	14.6	7.8	-3.2	52.9*	-14.6	-2.0	-9.4%
Nc1ccc2c(O)cc(S(=O)(=O)O)cc2c1	3.6	22.1	-13.1	80.2*	-3.6	.	-20.8%
NC(=O)C1CCN(C2=C(NS(=O)(=O)c3ccc(Cl)cc3)C(=O)c3ccccc3C2=O)CC1	.	-1.9	-3.2	76.6*	.	0.0	-4.5%
CN(C)c1ccc(/C=C2/C[N+](C)(C)C/C(=C/c3ccc(N(C)C)cc3)C2=O)cc1	16.8	5.3	22.2*	66.2*	-16.8	-0.7	9.46µM*
CCCCC(=O)OCc1cn(-c2ccc(Cl)cc2)nn1	12.2	4.1	5.3	120.8*	-12.2	0.0	5.7%
O=C(NC1=NCCS1)c1ccccc1Cl	8.2	1.6	-3.5	-1.7	-8.2	-0.1	.
O=C(O)c1ccccc1NS(=O)(=O)c1ccc2ccccc2c1	1.1	-7.5	-2.6	52.1*	-1.1	-0.3	-1.4%
O=C(Nc1ccccn1)C(c1ccccc1)c1ccccc1	.	.	.	-3.5	.	.	.
CCCOC(=O)CSc1nc(N2CCOCC2)c2c(c1C#N)CC(C)(C)OC2	-9.5	-1.6	-7.5	0.2	9.5	-2.1	.
O=C(OCC#CCSc1nnc(-c2cccc3ccccc23)o1)c1ccc2ccccc2c1	13.7	6.7	-6.2	.	-13.7	0.2	.
CC(=O)N(/N=C1\Sc2ccccc2C1=O)c1ccccc1C	6.7	-4.3	-5.2	56.3*	-6.7	-3.1	-9.8%
Cc1ccc(S(=O)(=O)N2CCCC2CNC(=O)c2ccc3c(c2)OCO3)cc1 (stereo unspecified)	-14.5	-2.0	-11.0	0.0	14.5	-0.6	.
COC(=O)C1CCN(C2=C(NS(=O)(=O)c3ccc(Cl)cc3)C(=O)c3ccccc3C2=O)CC1	0.3	3.0	-5.4	61.9*	-0.3	1.8	7.82µM*
O=C(/C=C/c1ccco1)NC(=S)Nc1ccc(C(=O)O)cc1	-3.8	18.1	-16.3	65.9*	3.8	-2.6	-4.7%
CCCN(CCC)CCNC(=O)c1cc2c(-c3ccccc3F)nn(C)c2s1	47.7	7.3	-32.6	53.3*	-47.7	0.8	-3.2%
C=CCn1c(COc2ccccc2)nnc1SCC(=O)Nc1ccc(S(=O)(=O)Nc2cc(C)nc(C)n2)cc1	.	.	.	-1.0	.	.	.
Clc1ccc2c(N/N=C/c3cccnc3)ccnc2c1	7.3	2.1	-27.2	-1.7	-7.3	-7.0	.
COc1ccc(NC(=O)c2cc([N+](=O)[O-])ccc2NC(=O)CNCc2ccccn2)c(OC)c1	.	0.4	-9.2	-3.6	.	-1.4	.
C[n+]1cccc2cccc([O-])c21	-10.6	-0.7	-1.0	103.2*	10.6	1.4	-2.5%
O=C(COC(=O)c1cc(S(=O)(=O)N2CCOCC2)ccc1F)c1ccc[nH]1	25.0	-7.5	1.8	69.3*	-25.0	1.4	-4.2%
Cc1nc(N)sc1-c1nnc(SCC(=O)Nc2ccccc2C(F)(F)F)n1C	19.4	-1.2	0.0	125.4*	-19.4	0.7	0.1%
Nc1nonc1-c1nc2ccccc2n1CC(=O)N/N=C/c1ccc(-c2ccccc2C(=O)O)o1	-22.6	0.5	-7.5	62.7*	22.6	-0.7	-1.5%
O=C(c1coc(=O)c(Br)c1)N1CCCc2ccccc21	24.2	9.2	-5.0	51.7*	-24.2	-0.8	-3.9%
SMILES	SR-BI DiI inh	DYRK1A inh	dFosB act	NSD2 HMT inh	SR-BI DiI-HDL act	CDK5 inh	Alpha artifact
COc1ccc(-n2c(SCc3cccc4ccccc34)nnc2-c2ccccc2)cc1	.	.	.	1.3	.	.	.
O=C(CSc1ncn[nH]1)NCc1ccccc1Cl	-25.7	2.4	-1.6	0.5	25.7	0.1	.
N=c1c(C(=O)NCc2ccco2)cc2c(=O)n3ccccc3nc2n1C1CCCC1	.	3.5	-8.9	66.2*	.	-2.8	1.2%
Cn1nc(C(C)(C)C)cc1C(=O)N1CCCCC1c1cc(C(=O)Nc2cccc(C#N)c2)no1 (stereo unspecified)	.	.	.	-0.1	.	.	.
COc1ccc(Br)cc1C(=O)Nc1ccc(C(=O)NCC(C)C)cc1	64.6	-7.7	-3.8	1.4	-64.6	-2.2	.
Cc1ccc(C)c(OCC(O)CN2CCC(CN3C(=O)c4cccc5cccc(c45)C3=O)CC2)c1 (stereo unspecified)	60.8	6.3	9.7	46.0	-60.8	-1.2	.
CCOc1ccc(NC(=O)CN(C)C(=O)C2CCCO2)cc1OCC (stereo unspecified)	-7.2	-8.5	-3.9	-2.2	7.2	0.7	.
OCC1OC(c2ccc(OCc3ccccc3)cc2OCc2ccccc2)C(O)C1O (stereo unspecified)	.	.	.	-4.4	.	.	.
CCN1CCC(CNCc2cn(-c3ccc(OC)cc3)nc2-c2ccccc2Cl)C1 (stereo unspecified)	-22.6	-0.8	-0.1	75.0*	22.6	0.9	-3.9%
N#Cc1c(NC(=O)c2ccncc2)sc2c1CCC2	-7.5	5.6	-12.7	56.8*	7.5	-1.4	-5.3%
CCC(=O)Nc1nc2ccc([N+](=O)[O-])cc2s1	.	38.0	2.9	-1.7	.	-1.7	.
Cn1c(=O)c2c(nc(CN3CCc4ccccc4C3)n2CCc2ccccc2)n(C)c1=O	.	.	.	68.6*	.	.	-3.8%
O=C1c2cc(O)c(O)cc2OC(c2ccc(O)c(O)c2)C1O (stereo unspecified)	-6.1	48.1	-5.3	68.1*	6.1	0.0	-11.4%
C/C(C=Nn1c(-c2ccc(F)cc2)n[nH]c1=S)=C/c1ccco1	.	.	.	61.1*	.	.	-3.5%
CN1c2ccsc2/C(=N/NC(=O)c2c(F)cccc2F)CS1(=O)=O	6.5	17.1	0.9	1.7	-6.5	1.0	.
COc1ccccc1N(CC(=O)NCC1CCCO1)C(=O)CNS(=O)(=O)c1ccc(C)cc1 (stereo unspecified)	-3.4	-0.6	3.8	68.6*	3.4	0.5	-0.4%
N=C1S/C(=C\c2ccc(-c3ccccc3C(=O)O)o2)C(=O)N1c1ccc2c(c1)OCO2	-17.6	11.6	-10.9	98.6*	17.6	1.2	-4.2%
CN1CCN(S(=O)(=O)c2ccc3ccccc3c2)CC1	-10.8	-4.3	-5.1	.	10.8	1.4	.
O=C(Nc1ccccn1)c1cc2cc([N+](=O)[O-])ccc2s1	55.7	0.4	?	3.7	-55.7	-2.1	.
CCC(=O)N1CCC(C)(C(=O)Nc2ccc3c(c2)OCO3)C1 (stereo unspecified)	.	.	.	-3.1	.	.	.
CCCCn1c(N)c(N(CCOC)C(=O)c2ccc(-c3ccccc3)cc2)c(=O)[nH]c1=O	-22.8	1.7	-6.4	5.1	22.8	1.5	.
Nc1nc(=S)c2ncn([C@@H]3O[C@H](CO)[C@@H](O)[C@H]3O)c2[nH]1	-4.0	1.7	3.2	.	4.0	2.5	.
